This is an account of results in ChEMBL document CHEMBL2150880, “Discovery and characterization of small molecule inhibitors of the BET family bromodomains” (J Med Chem, 2011).

Molecules are shown by their SMILES. Activity calls are given as the source filed them. The rule behind the calls is not given here.

Test [1] concerns HepG2. Nature of the test: Induction of human LDL-R gene expression in stably transfected human HepG2 cells coexpressing luciferase reporter gene at 0.001 to 10 uM after 18 hrs by luminescence assay. It counts as functional, cell-based. An outline of the steps: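 Selectivity counter-screen run in parallel under the same conditions as the ApoA1 reporter: HepG2 cells stably carrying an LDL-receptor promoter–luciferase reporter, 18 h with or without compound in 0.5% DMSO, then Bright Glo luminescence read after 10 min.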
Background: A reporter such as luciferase makes a cellular process visible.

In test [2] the test system is HepG2. Description: Induction of human ApoA1 gene expression in stably transfected human HepG2 cells coexpressing luciferase reporter gene at 0.001 to 10 uM after 18 hrs by luminescence assay. Format: functional, cell-based. An outline of the steps: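 HepG2 cells stably carrying an ApoA1 promoter–luciferase reporter were incubated 18 h with or without freshly diluted compound in 0.5% DMSO. Bright Glo reagent was then added, and luminescence was read after 10 min with substrate.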

Test [3] deals with HepG2. Description: Induction of human ApoA1 protein synthesis in human HepG2 cells assessed as neosynthesised radiolabeled protein secretion after 6 hrs by SDS PAGE analysis in presence of [35S]methionine. It counts as functional, cell-based. An outline of the steps: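 Confluent HepG2 cells were exposed to compound for 48 h in BME with 1% FCS. Compound was re-added in Met/Cys-depleted RPMI-1640 containing 35S-methionine for 6 h at 37 °C. Secreted labelled proteins were separated on 5–12% SDS-PAGE, and ApoA1 was quantified by phosphorimaging.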

The test system of test [4] is HepG2. Description: Induction of human ApoA1 gene expression in stably transfected human HepG2 cells coexpressing luciferase reporter gene after 18 hrs by luminescence assay. Format: functional, cell-based.
Test [5] deals with HepG2. Nature of the test: Induction of human ApoA1 gene expression in stably transfected human HepG2 cells coexpressing luciferase reporter gene after 18 hrs by luminescence assay relative to control. It counts as functional.
Test [6] deals with HepG2. Nature of the test: Induction of human ApoA1 gene expression in stably transfected human HepG2 cells coexpressing luciferase reporter gene at 1 uM after 18 hrs by luminescence assay relative to control. It counts as functional.
Test [7] concerns the target CREB-binding protein (Homo sapiens, UniProt Q92793). Description: Binding affinity to CREBBP by isothermal titration calorimetric analysis.
In test [8] the target is T1, ATPase family AAA domain-containing protein 2 (Homo sapiens, UniProt Q6PL18).
T1 sequence (Q6PL18 whole entry): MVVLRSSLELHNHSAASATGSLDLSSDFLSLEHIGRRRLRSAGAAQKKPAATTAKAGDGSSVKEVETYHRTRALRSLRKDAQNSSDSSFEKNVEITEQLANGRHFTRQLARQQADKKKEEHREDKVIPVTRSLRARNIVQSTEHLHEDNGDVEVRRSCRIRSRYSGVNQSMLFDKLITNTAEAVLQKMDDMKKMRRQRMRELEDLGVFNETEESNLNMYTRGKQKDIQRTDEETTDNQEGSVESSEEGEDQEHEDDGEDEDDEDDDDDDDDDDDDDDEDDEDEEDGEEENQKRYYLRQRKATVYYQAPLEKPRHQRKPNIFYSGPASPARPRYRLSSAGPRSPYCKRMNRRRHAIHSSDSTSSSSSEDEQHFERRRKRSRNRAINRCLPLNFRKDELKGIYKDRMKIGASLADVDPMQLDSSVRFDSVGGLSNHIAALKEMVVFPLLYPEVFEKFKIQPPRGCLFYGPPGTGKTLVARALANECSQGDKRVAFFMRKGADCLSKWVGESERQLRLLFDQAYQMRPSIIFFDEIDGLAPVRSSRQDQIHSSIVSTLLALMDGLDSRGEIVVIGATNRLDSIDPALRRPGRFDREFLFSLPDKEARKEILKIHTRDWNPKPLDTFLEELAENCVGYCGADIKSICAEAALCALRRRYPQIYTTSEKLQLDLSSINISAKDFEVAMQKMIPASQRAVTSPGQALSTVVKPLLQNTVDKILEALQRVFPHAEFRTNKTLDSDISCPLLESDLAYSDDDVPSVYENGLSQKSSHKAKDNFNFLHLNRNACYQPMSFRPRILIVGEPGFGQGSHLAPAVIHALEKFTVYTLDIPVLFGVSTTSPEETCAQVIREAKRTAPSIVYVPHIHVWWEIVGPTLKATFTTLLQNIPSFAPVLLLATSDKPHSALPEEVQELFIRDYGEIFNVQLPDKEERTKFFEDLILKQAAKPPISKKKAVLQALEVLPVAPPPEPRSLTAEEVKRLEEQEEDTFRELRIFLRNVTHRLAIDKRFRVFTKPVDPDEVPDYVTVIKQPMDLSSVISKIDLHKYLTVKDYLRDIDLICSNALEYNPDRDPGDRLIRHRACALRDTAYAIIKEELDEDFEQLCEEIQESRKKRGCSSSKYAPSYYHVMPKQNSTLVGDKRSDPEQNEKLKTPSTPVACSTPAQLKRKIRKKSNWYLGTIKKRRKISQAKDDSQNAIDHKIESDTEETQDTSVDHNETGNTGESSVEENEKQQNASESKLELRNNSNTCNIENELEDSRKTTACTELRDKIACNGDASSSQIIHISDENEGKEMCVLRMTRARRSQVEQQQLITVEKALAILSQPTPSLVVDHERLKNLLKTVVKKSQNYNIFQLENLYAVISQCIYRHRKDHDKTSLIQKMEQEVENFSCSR
Nature of the test: Binding affinity to ATAD2 by isothermal titration calorimetric analysis. On the technique in general: In ITC the heat of successive injections is recorded.

CREB-binding protein, sequence (Q92793 whole entry, the tested form may be a part): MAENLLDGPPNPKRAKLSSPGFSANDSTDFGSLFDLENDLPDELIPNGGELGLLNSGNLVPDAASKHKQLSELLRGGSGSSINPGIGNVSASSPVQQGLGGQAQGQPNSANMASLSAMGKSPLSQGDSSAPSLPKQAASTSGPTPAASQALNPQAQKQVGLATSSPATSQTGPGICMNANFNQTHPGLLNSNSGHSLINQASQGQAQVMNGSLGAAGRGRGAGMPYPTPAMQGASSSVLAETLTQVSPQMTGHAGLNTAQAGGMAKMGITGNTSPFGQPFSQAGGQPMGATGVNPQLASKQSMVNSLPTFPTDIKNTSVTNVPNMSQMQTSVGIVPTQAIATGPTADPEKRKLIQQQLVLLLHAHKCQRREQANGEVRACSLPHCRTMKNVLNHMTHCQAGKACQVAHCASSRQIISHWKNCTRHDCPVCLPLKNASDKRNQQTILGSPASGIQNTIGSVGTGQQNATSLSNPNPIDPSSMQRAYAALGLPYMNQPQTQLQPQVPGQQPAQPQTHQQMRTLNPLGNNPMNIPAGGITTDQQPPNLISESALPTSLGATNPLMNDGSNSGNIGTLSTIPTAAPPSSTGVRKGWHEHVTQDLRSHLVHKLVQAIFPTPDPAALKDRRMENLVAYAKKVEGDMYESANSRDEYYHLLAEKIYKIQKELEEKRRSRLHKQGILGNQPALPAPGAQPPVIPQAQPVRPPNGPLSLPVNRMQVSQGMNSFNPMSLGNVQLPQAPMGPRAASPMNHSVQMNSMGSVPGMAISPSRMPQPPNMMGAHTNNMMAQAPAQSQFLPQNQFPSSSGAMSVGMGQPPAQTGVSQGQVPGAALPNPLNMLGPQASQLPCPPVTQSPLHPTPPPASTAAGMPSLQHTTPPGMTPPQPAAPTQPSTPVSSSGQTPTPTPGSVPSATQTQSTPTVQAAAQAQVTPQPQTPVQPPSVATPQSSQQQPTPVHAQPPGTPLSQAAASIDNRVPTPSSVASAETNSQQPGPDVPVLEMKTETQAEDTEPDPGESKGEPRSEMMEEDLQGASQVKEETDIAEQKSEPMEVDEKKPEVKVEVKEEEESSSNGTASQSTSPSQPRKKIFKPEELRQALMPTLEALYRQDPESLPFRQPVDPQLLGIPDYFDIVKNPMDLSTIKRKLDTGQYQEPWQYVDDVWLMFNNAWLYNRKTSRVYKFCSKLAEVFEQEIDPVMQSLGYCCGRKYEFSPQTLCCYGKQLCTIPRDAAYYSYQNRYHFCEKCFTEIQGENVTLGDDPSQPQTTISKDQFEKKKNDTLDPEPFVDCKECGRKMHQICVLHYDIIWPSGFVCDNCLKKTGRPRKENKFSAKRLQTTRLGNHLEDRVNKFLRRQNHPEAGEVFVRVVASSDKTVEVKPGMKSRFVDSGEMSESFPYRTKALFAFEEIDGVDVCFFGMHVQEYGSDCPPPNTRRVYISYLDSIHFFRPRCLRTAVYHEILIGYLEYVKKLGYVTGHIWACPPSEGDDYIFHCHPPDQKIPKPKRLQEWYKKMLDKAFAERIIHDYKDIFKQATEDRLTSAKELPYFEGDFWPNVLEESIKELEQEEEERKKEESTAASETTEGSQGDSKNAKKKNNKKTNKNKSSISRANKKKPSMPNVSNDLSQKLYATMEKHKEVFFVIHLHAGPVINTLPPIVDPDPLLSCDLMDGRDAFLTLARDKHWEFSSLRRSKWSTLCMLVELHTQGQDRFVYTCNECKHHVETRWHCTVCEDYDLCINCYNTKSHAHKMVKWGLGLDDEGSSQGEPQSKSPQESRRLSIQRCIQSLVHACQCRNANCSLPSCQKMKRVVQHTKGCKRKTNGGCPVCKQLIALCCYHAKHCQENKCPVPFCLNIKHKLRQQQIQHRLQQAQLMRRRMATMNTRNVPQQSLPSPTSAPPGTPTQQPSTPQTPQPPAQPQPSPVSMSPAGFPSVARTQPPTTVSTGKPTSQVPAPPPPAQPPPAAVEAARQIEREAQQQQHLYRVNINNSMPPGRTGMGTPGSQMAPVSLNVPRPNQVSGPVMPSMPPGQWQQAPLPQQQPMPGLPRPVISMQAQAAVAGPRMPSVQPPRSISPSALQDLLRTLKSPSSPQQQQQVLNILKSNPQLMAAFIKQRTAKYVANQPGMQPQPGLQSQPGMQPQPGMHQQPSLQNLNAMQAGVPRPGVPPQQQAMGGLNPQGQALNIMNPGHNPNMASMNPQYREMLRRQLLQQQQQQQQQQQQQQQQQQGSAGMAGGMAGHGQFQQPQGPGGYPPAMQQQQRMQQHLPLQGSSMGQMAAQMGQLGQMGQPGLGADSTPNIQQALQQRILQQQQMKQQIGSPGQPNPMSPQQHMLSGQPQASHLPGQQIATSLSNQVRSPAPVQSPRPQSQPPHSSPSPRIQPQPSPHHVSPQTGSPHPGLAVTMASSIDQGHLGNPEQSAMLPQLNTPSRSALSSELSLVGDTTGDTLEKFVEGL

For the compound `CCNC(=O)C[C@H]1N=C(c2ccc(Cl)cc2)c2cc(OC)ccc2-n2c(C)nnc21`, the result in test [1] and in test [2] was inactive.

`CCNC(=O)C[C@@H]1N=C(c2ccc(Cl)cc2)c2cc(OC)ccc2-n2c(C)nnc21`: in test [1], the result was inactive. Further, the outcome in test [3] was Active. Further, the Activity entry in test [4] is “Dose-dependent effect”.

Regarding `Cc1nnc2n1-c1ccccc1C(c1ccccc1)=NC2NC(=O)OCc1ccccc1` (configuration not stated), the “fold change (FC)” value came out at 4.5 in test [5] and 3 in test [6]. The Kd in test [7] and in test [8] was above 50 µM in each case. For the same compound, the outcome in test [1] was inactive. Moreover, the Activity entry in test [4] is “Dose-dependent effect”. The same compound returned an EC50 in test [4] (HepG2, 18 h) of 0.44 µM.

Usually Kd stands for the free concentration of one partner at which half of the binding sites on the other are occupied at equilibrium, for simple one-to-one binding. The term EC50 denotes the midpoint of the concentration-response curve. Low readings indicate greater potency, high ones weaker potency.
